For eleven compounds, IC50 results are on record in ChEMBL document CHEMBL2057105, “Effect of substitution at N″-position of N'-hydroxy-N-amino guanidines on tumor cell growth” (Bioorg Med Chem Lett, 2012).

For the assay, the system named is HL-60. The assay can be described thus: Cytotoxicity against human HL60 cells after 72 hrs by trypan blue assay. Conditions: HL-60, 72 h. In kind it is functional, cell-based. Summed up: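 HL-60 cells in log phase, grown in RPMI 1640 with 10% heat-inactivated FCS, 1% L-glutamine and 1% penicillin–streptomycin (37 °C, 5% CO₂), seeded at 0.1 × 10^6/mL in flasks and exposed to increasing compound concentrations for 72 h at 37 °C. Viable cells counted electronically after trypan blue staining; IC50 as 50% growth inhibition; means SD of at least three experiments.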

One may read the IC50 as the concentration that inhibits the measured activity by half. A lower IC50 goes with greater potency in that assay. The compound `O=C(N/C(=N/O)N/N=C/c1c2ccccc2cc2ccccc12)c1cc([N+](=O)[O-])cc([N+](=O)[O-])c1` registered an IC50 of 8 µM.

`ON/C(=N\C1CCCCC1)N/N=C/c1c2ccccc2cc2ccccc12`: inhibition was half-maximal at 21.1 µM (IC50).

As to `CC(=O)N/C(=N/O)N/N=C/c1c2ccccc2cc2ccccc12`, inhibition was half-maximal at 20 µM (IC50).

Consider `CCC/N=C(/NO)N/N=C/c1c2ccccc2cc2ccccc12`, for which the IC50 was found to be 24.9 µM.

In the case of `CCCC/N=C(\NO)N/N=C/c1c2ccccc2cc2ccccc12`, half-maximal inhibition (IC50) was put at 21.1 µM.

For the compound `ON/C(=N\CCc1ccccc1)N/N=C/c1c2ccccc2cc2ccccc12`, the midpoint of inhibition, the IC50, lay at 19.6 µM.

Compound `C/N=C(/NO)N/N=C/c1c2ccccc2cc2ccccc12` displayed an IC50 of 32.9 µM.

Consider `CC/N=C(/NO)N/N=C/c1c2ccccc2cc2ccccc12`, for which the IC50 was found to be 22.6 µM.

On to `O=C(N/C(=N/O)N/N=C/c1c2ccccc2cc2ccccc12)c1ccc([N+](=O)[O-])cc1`, for which the concentration for half-maximal inhibition (IC50) was 10 µM.

Turning to `ON/C(=N\Cc1ccccc1)N/N=C/c1c2ccccc2cc2ccccc12`, half-maximal inhibition (IC50) was put at 19.3 µM.

`CC(C)/N=C(/NO)N/N=C/c1c2ccccc2cc2ccccc12` had a concentration for half-maximal inhibition (IC50) of 29.8 µM.
